Experimental data: ChEMBL document CHEMBL3271941, “Synthesis of 5,6-dihydro-8(7H)-quinolinone thiosemicarbazones as potential antitumor agents” (J Med Chem, 1977)
Active and inactive are the calls of the source. No cut-off for these calls is given here.

Legend:
P388 [1] = test: Antineoplastic activity against mouse P388 cells allografted in CDF1 mouse assessed as host survival time at 5 mg/kg administered daily for 6 days starting 24 hrs after tumor implantation (reference value: 11.2 +/- 0.4 days); assay type: functional
P388 [2] = test: Antineoplastic activity against mouse P388 cells allografted in CDF1 mouse assessed as host survival time at 10 mg/kg administered daily for 6 days starting 24 hrs after tumor implantation (reference value: 11.2 +/- 0.4 days); assay type: functional
P388 [3] = test: Antineoplastic activity against mouse P388 cells allografted in CDF1 mouse assessed as host survival time at 2.5 mg/kg administered daily for 6 days starting 24 hrs after tumor implantation (reference value: 11.2 +/- 0.4 days); assay type: functional
P388 [4] = test: Antineoplastic activity against mouse P388 cells allografted in CDF1 mouse assessed as prolongation of host survival time at 5 mg/kg administered daily for 6 days starting 24 hrs after tumor implantation relative to control; assay type: functional
Method in brief: (§1)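 P388 leukemia (1×10^6 cells, intraperitoneal) in female CDF1 mice; dosing once daily for 6 consecutive days beginning 24 h post-implantation, 5-15 mice per group. Activity expressed as % T/C, the ratio of survival time of treated to untreated control animals. Daily weighing gave percent body-weight change over the treatment period as a toxicity measure.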

P388 [5] = test: Antineoplastic activity against mouse P388 cells allografted in CDF1 mouse assessed as prolongation of host survival time at 10 mg/kg administered daily for 6 days starting 24 hrs after tumor implantation relative to control; assay type: functional; method in brief: as §1
P388 [6] = test: Antineoplastic activity against mouse P388 cells allografted in CDF1 mouse assessed as prolongation of host survival time at 2.5 mg/kg administered daily for 6 days starting 24 hrs after tumor implantation relative to control; assay type: functional; method in brief: as §1
Mus musculus [7] = test: Toxicity in CDF1 mouse allografted with mouse P388 cells assessed as change in body weight at 5 mg/kg administered daily for 6 days starting 24 hrs after tumor implantation (reference value: -2.4%); assay type: organism-based; design: dose 5 mg/kg; conditions: in vivo
Mus musculus [8] = test: Toxicity in CDF1 mouse allografted with mouse P388 cells assessed as change in body weight at 10 mg/kg administered daily for 6 days starting 24 hrs after tumor implantation (reference value: -2.4%); assay type: organism-based; design: dose 10 mg/kg; conditions: in vivo
Mus musculus [9] = test: Toxicity in CDF1 mouse allografted with mouse P388 cells assessed as change in body weight at 2.5 mg/kg administered daily for 6 days starting 24 hrs after tumor implantation (reference value: -2.4%); assay type: organism-based; design: dose 2.5 mg/kg; conditions: in vivo
[10] = target: Alkaline phosphatase (Escherichia coli K-12) (UniProt P00634); test: Inhibition of Escherichia coli alkaline phosphatase assessed as p-nitrophenol formation using p-nitrophenyl phosphate as substrate up to 100 uM treated 15 mins prior to substrate addition by spectrophotometric analysis
Method in brief: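 E. coli alkaline phosphatase (0.021 unit) in 1 M Tris-HCl pH 9.0, preincubated 15 min at 37 °C with inhibitor added in 50% DMSO. Reaction started with 10^-3 M p-nitrophenyl phosphate. Initial rise in absorbance at 410 nm read at room temperature in a 1-cm cell. Controls had enzyme preincubated 15 min with 50% DMSO alone.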

[11] = Stability of the compound in ethanol with sodium ethoxide assessed as isomerization; assay type: physicochemical
[12] = Stability of the compound measured under neutral conditions; assay type: physicochemical
P388 [13] = test: Antineoplastic activity against mouse P388 cells allografted in CDF1 mouse assessed as host survival time at 20 mg/kg administered daily for 6 days starting 24 hrs after tumor implantation (reference value: 11.2 +/- 0.4 days); assay type: functional
P388 [14] = test: Antineoplastic activity against mouse P388 cells allografted in CDF1 mouse assessed as prolongation of host survival time at 20 mg/kg administered daily for 6 days starting 24 hrs after tumor implantation relative to control; assay type: functional; method in brief: as §1
Mus musculus [15] = test: Toxicity in CDF1 mouse allografted with mouse P388 cells assessed as change in body weight at 20 mg/kg administered daily for 6 days starting 24 hrs after tumor implantation (reference value: -2.4%); assay type: organism-based; design: dose 20 mg/kg; conditions: in vivo

Sequence of Alkaline phosphatase (Escherichia coli K-12) (P00634 whole entry): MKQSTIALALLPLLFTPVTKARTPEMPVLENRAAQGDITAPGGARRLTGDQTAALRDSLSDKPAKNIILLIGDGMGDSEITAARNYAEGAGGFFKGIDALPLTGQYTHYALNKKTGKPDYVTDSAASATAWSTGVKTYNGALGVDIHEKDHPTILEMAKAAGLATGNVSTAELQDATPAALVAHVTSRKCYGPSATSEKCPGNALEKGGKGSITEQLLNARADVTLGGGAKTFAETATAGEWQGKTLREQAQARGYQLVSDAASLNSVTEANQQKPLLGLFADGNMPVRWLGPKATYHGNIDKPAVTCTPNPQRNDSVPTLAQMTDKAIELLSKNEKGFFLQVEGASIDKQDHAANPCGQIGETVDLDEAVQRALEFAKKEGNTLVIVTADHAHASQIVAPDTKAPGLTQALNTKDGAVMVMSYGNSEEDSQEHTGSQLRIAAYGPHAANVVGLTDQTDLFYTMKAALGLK

SMILES	Time (P388 [1]) [days]	Time (P388 [2]) [days]	Time (P388 [3]) [days]	T/C (P388 [4]) [%]	T/C (P388 [5]) [%]	T/C (P388 [6]) [%]	Activity (Mus musculus [7]) [%]	Activity (Mus musculus [8]) [%]	Activity (Mus musculus [9]) [%]	inhibition [10]	Stability [11]	Stability [12]	Time (P388 [13]) [days]	T/C (P388 [14]) [%]	Activity (Mus musculus [15]) [%]
C=CCNC(=S)N/N=C1/CCCc2cccnc21	9.8	7.8	10.2	88	70	91	0	-6.1	4.6	inactive	Unstable	Stable	–	–	–
CNC(=S)N/N=C1\CCCc2cccnc21	16	2	13.4	143	18	119	-12	–	-9.3	inactive	–	–	–	–	–
NC(=S)N/N=C1\CCCc2cccnc21	11.8	14.8	11.6	106	132	104	-3.8	-10.7	-5.3	inactive	–	–	–	–	–
CNC(=S)N/N=C1/CCCc2cccnc21	12	13.6	–	107	121	–	-7.7	-10.8	–	inactive	Unstable	Stable	2	18	–
NC(=S)N/N=C1/CCCc2cccnc21	13	15.8	–	116	141	–	6.7	-21.5	–	inactive	Unstable	Stable	9.2	73	-30.8
C=CCNC(=S)N/N=C1\CCCc2cccnc21	13.2	14	11.2	118	125	100	-8.4	-9.1	0.7	inactive	–	–	–	–	–
